# From PMC6323139 (Bioorganic & medicinal chemistry, 2017)
# “Also recorded” adds a separate entry of the source.
# What was measured:
# Assay type in all cases: biochemical
# MIF [1] = biological target: T1, MIF (Homo sapiens, UniProt P14174); test: Preincubation assay; conditions: for Reversibility of inhibition: concluded from preincubation and dilution experiments; for Change in IC50 between preincubation times: preincubated with MIF (340 nM) for 2 or 40 min, inhibitor 125–0 μM
# T1 sequence (P14174 2-115 limits assumed): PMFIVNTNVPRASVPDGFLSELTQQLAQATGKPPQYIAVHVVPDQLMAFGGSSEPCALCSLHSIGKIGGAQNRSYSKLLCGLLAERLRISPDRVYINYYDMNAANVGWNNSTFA
# Method in brief: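 His-tagged MIF (340 nM final, in boric acid pH 6.2) was preincubated 2 or 40 min with test compound (125–0 µM, 1.6-fold series, 5% DMSO). 0.5 mM 4-HPP (equilibrated overnight in ammonium acetate pH 6.0) was added, A306 followed, and IC50 curves made. For dilution, 34 µM MIF plus 125 µM compound was diluted 100-fold into 4-HPP/boric acid, with a DMSO-only control and absorbance tracked.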
# MIF [2] = biological target: T1, MIF; test: Enzyme kinetic evaluation at increasing 4-HPP concentrations; conditions: concluded from Vmax app. and Khalf app.
# Method in brief: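 Initial velocities were taken from the linear slope of absorbance at 306 nm. Conditions were His-tagged recombinant MIF at 340 nM in boric acid pH 6.2, with 4-HPP at 0–2.56 mM (1.25× dilutions) and test compound at 0, 6.25 or 12.5 µM in 5% DMSO. Velocity versus substrate was fitted to an allosteric sigmoidal model, giving Vmax app., Hill slope and Kprime app. Khalf app. was calculated from Kprime and the Hill slope.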
# MIF [3] = biological target: T1, MIF; test: Dilution experiment; conditions: MIF 34 μM with 125 μM inhibitor, diluted 100x in substrate solution
# Method in brief: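 Recombinant His-tagged MIF, purified on His-Trap resin, was premixed at 34 µM with 125 µM test compound in 5% DMSO. The mix was diluted 100-fold into boric acid containing 0.5 mM 4-HPP. The 4-HPP stock was made in 50 mM ammonium acetate pH 6.0 and equilibrated overnight at room temperature. Enol-borate absorbance at 306 nm was plotted against time. The control used 5% DMSO without inhibitor.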
Reversibility of inhibition (MIF [1]),SMILES,Change in IC50 between preincubation times (MIF [1]),Mechanism of inhibition (competition with substrate 4-HPP) (MIF [2]),MIF enzyme activity after dilution of the enzyme-inhibitor mixture (MIF [3])
reversible inhibitors,CCCCCCCCCCCCN1C(=O)CC2C(=C(N)Oc3ccccc32)C1=O (stereo not drawn) [Compound 10],No difference in IC50; also recorded: No significant change in IC50 value,no direct competition between the substrate 4-HPP and the inhibitor; also recorded: does not bind in direct competition with the substrate 4-HPP,activity of MIF could be recovered after dilution; also recorded: Diluting the inhibitor recovered the enzyme activity
reversible inhibitors,Cc1ccc2c(c1)OC(N)=C1C(=O)N(CCc3c[nH]c4ccccc34)C(=O)CC12 (stereo not drawn) [Compound 17],No difference in IC50,,
